Assay results published in ChEMBL document CHEMBL1126834, “Chemistry, binding affinities, and behavioral properties of a new class of "antineophobic" mitochondrial DBI receptor complex (mDRC) ligands” (J Med Chem, 1993).

Legend:
Cannabinoid receptor 1 = Cannabinoid receptor 1 (Rattus norvegicus, UniProt P20272); assay: Inhibitory activity, measured by displacement [3H]CP-55940 from cannabinoid receptor (CB1) in rat brain; format: tissue-based
[1] = Inhibitory activity at GABA B receptor, measured by the ability to displace [3H]baclofen from GABA B receptor in rat brain; format: tissue-based
[2] = molecular target: GABA-A receptor; anion channel; assay: Inhibitory activity at GABA A receptor, measured by the ability to displace [35S]TBPS from GABA A receptor in rat brain; format: tissue-based
[3] = molecular target: GABA-A receptor; anion channel; assay: Inhibitory activity at GABA A receptor, measured by the ability to displace [3H]GABA from GABA A receptor in rat brain; format: tissue-based
[4] = molecular target: GABA-A receptor; anion channel; assay: Inhibitory activity at GABA A receptor, measured by the ability to displace [3H]flumazenil from GABA A receptor in rat brain; format: tissue-based
[5] = molecular target: GABA-A receptor; anion channel; assay: Inhibitory activity at GABA A receptor, measured by the ability to displace [3H]zolpidem from GABA A receptor in rat brain; format: tissue-based
[6] = molecular target: T1, Gastrin/cholecystokinin type B receptor (Rattus norvegicus, UniProt P30553); assay: Inhibitory activity by measuring its ability to displace [3H]L-365260 from cholecystokinin receptor in rat brain; format: tissue-based
T1 sequence (P30553 whole entry): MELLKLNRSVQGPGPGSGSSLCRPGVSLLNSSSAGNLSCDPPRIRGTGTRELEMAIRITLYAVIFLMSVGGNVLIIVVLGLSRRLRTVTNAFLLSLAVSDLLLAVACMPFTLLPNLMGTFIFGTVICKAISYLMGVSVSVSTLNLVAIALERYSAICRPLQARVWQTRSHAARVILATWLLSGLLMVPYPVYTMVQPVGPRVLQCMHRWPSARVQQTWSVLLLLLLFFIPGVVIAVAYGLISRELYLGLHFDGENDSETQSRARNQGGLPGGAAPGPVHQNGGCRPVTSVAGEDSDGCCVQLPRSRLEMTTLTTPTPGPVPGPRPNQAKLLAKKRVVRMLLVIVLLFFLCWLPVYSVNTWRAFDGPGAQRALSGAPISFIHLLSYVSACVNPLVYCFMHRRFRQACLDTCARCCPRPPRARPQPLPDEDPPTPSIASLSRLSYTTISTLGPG

[7] = molecular target: Adrenergic receptor alpha; assay: Inhibitory activity by measuring its ability to displace [3H]WB-4101 from alpha-adrenergic receptor in rat brain; format: tissue-based
[8] = molecular target: Adrenergic receptor alpha; assay: Inhibitory activity by measuring its ability to displace [3H]clonidine from alpha-adrenergic receptor in rat brain; format: tissue-based
Adrenergic receptor beta = Adrenergic receptor beta (Rattus norvegicus, UniProt P18090+P10608+P26255); assay: Inhibitory activity by measuring its ability to displace [125I]pindolol from beta-adrenergic receptor in rat brain; format: tissue-based
[9] = Inhibitory activity by measuring its ability to displace [3H]glycine from glycine receptor in rat brain; format: tissue-based
Glutamate NMDA receptor = assay: Inhibitory activity by measuring its ability to displace [3H]-MK-801 from glutamate(NMDA) receptor in rat brain; format: tissue-based
[10] = Tested for inhibitory activity by measuring its ability to displace [3H]AMPA from glutamate (non-NMDA) receptor in rat brain; format: tissue-based
[11] = Inhibitory activity by measuring its ability to displace [3H]spiperone from dopamine or serotonin 5-HT-1 receptors in rat brain; format: tissue-based
Opioid receptor = Opioid receptor (Rattus norvegicus, UniProt P33533+P34975+P33535); assay: Inhibition of [3H]naxolone binding to opiate receptors in rat brain; format: tissue-based
Translocator protein = Translocator protein (Rattus norvegicus, UniProt P16257); assay: Binding affinity against mitochondrial DBI complex (peripheral benzodiazepine receptor) using primary cultures of glial cells
Translocator protein, sequence (P16257 whole entry, looked up): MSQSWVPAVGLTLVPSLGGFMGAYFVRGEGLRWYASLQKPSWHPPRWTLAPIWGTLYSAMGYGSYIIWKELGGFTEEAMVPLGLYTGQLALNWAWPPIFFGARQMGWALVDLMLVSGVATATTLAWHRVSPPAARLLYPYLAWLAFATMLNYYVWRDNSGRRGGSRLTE
How it was run: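 Glia from cerebella of 8-day-old Sprague–Dawley rat pups, trypsin-dissociated and grown 14 days (~95% astroglia). Cells lysed in 50 mM Hepes pH 7.4, 4 μg protein per tube. Incubated with [3H]4'-chlorodiazepam and competitor for 90 min at 4 °C, then filtered. Nonspecific binding defined with 10 μM 4'-chlorodiazepam. Triplicate competition curves; IC50 by nonlinear regression, converted to Ki (Bylund–Yamamura).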

[12] = molecular target: Serotonin 2 (5-HT2) receptor (Rattus norvegicus); assay: Inhibitory activity by measuring its ability to displace [3H]ketanserin from serotonin receptor in rat brain
[13] = molecular target: Sigma receptor (Rattus norvegicus); assay: Tested for inhibitory activity by measuring its ability to displace [3H]3-PPP from sigma receptor in rat brain
[14] = molecular target: Adrenergic receptor alpha; assay: Displacement of [3H]clonidine from alpha-adrenergic receptor in rat brain; format: tissue-based

Cannabinoid receptor 1, sequence (P20272 whole entry): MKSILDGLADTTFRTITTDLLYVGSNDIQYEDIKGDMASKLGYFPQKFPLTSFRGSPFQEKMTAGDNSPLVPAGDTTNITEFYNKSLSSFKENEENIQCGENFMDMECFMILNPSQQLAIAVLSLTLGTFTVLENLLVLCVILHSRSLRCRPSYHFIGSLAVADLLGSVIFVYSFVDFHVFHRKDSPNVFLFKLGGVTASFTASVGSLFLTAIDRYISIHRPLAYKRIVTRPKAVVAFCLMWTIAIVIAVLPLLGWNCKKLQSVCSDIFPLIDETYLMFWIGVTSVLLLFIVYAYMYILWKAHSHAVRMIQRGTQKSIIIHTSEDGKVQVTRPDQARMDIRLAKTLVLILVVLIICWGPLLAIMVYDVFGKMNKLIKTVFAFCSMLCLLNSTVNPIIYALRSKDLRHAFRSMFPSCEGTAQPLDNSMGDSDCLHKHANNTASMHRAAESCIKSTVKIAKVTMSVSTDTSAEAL

SMILES | IC50 (Cannabinoid receptor 1) | IC50 [1] | IC50 [2] | IC50 [3] | IC50 [4] | IC50 [5] | IC50 [6] | IC50 [7] | IC50 [8] | IC50 (Adrenergic receptor beta) | IC50 [9] | IC50 (Glutamate NMDA receptor) | IC50 [10] | IC50 [11] | IC50 (Opioid receptor) | Ki (Translocator protein) | IC50 [12] | IC50 [13] | IC50 [14]
CCCN(CCC)C(=O)CCc1c(-c2ccc(Cl)cc2)[nH]c2ccc(Cl)cc12 | > 1000 nM | > 1000 nM | > 1000 nM | > 1000 nM | > 1000 nM | > 1000 nM | > 1000 nM | > 1000 nM | > 1000 nM | > 1000 nM | > 1000 nM | > 1000 nM | > 1000 nM | > 1000 nM | > 1000 nM | 71 nM | > 1000 nM | > 1000 nM | 
CCCCCCCCCCNC(=O)Cc1c(-c2ccccc2)[nH]c2ccccc12 | > 1000 nM | > 1000 nM | > 1000 nM | > 1000 nM | > 1000 nM | > 1000 nM | > 1000 nM | > 1000 nM | > 1000 nM | > 1000 nM | > 1000 nM | > 1000 nM | > 1000 nM | > 1000 nM | > 1000 nM | > 1000 nM | > 1000 nM | > 1000 nM | 
CCCCCCCCCCCCCCCCCCNC(=O)Cc1c(-c2ccccc2)[nH]c2ccccc12 | > 1000 nM | > 1000 nM | > 1000 nM | > 1000 nM | > 1000 nM | > 1000 nM | > 1000 nM | > 1000 nM |  | > 1000 nM | > 1000 nM | > 1000 nM | > 1000 nM | > 1000 nM | > 1000 nM |  | > 1000 nM | > 1000 nM | > 1000 nM
CCCCCCNC(=O)Cc1c(-c2ccccc2)[nH]c2ccccc12 | > 1000 nM | > 1000 nM | > 1000 nM | > 1000 nM | > 1000 nM | > 1000 nM | > 1000 nM | > 1000 nM | > 1000 nM | > 1000 nM | > 1000 nM | > 1000 nM | > 1000 nM | > 1000 nM | > 1000 nM | 96 nM | > 1000 nM | > 1000 nM | 

The remaining lines, values ahead:

IC50 (Cannabinoid receptor 1) | IC50 [1] | IC50 [2] | IC50 [3] | IC50 [4] | IC50 [5] | IC50 [6] | IC50 [7] | IC50 [8] | IC50 (Adrenergic receptor beta) | IC50 [9] | IC50 (Glutamate NMDA receptor) | IC50 [10] | IC50 [11] | IC50 (Opioid receptor) | Ki (Translocator protein) | IC50 [12] | IC50 [13] | IC50 [14] | SMILES
> 1000 nM | > 1000 nM | > 1000 nM | > 1000 nM | > 1000 nM | > 1000 nM | > 1000 nM | > 1000 nM | > 1000 nM | > 1000 nM | > 1000 nM | > 1000 nM | > 1000 nM | > 1000 nM | > 1000 nM | 15 nM | > 1000 nM | > 1000 nM |  | CCCCCN(CCCCC)C(=O)Cc1c(-c2ccc(F)cc2)[nH]c2ccccc12
> 1000 nM | > 1000 nM | > 1000 nM | > 1000 nM | > 1000 nM | > 1000 nM | > 1000 nM | > 1000 nM | > 1000 nM | > 1000 nM | > 1000 nM | > 1000 nM | > 1000 nM | > 1000 nM | > 1000 nM | 3.9 nM | > 1000 nM | > 1000 nM |  | CCCN(CCC)C(=O)Cc1c(-c2ccc(Cl)cc2)[nH]c2ccc(Cl)cc12
> 1000 nM | > 1000 nM | > 1000 nM | > 1000 nM | > 1000 nM | > 1000 nM | > 1000 nM | > 1000 nM |  | > 1000 nM | > 1000 nM | > 1000 nM | > 1000 nM | > 1000 nM |  | > 1000 nM |  |  | > 1000 nM | CCCCCCCCN(CCCCCCCC)C(=O)Cc1c(-c2ccccc2)[nH]c2ccccc12
